Screens (PubChem)
RORA inh: RORA (human) inhibition; P35398; CHO-K1 Gal4-RORA LBD luciferase reporter, luminescence; inhibition, % at 10 µM; hit rate 0.43% among 65,000;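 active means inhibition above the mean of all tested compounds plus 3 SD, cut at about 52% in these data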;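 further: 0% = RORA-transfected cells with DMSO and 100% = mock-transfected cells lacking RORA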
Target sequence (P35398 whole entry, looked up, the tested form may be a part): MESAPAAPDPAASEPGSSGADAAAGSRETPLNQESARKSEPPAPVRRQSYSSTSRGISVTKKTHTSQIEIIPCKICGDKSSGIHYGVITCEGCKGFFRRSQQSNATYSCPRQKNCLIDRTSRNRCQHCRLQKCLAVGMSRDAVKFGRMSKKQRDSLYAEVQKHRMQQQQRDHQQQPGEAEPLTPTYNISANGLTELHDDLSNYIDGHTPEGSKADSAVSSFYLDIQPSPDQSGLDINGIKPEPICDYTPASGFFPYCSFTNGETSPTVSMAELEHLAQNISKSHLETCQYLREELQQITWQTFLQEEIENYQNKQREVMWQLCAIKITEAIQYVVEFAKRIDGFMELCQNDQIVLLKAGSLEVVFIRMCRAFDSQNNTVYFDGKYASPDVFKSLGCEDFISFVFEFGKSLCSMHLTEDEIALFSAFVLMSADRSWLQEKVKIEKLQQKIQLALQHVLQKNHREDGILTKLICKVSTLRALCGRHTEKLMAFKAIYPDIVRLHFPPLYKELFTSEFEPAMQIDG
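test system = CHO-K1 Gal4-RORA LBD luciferase reporter cells | dosing = 10 µM single point | times = 20 h compound treatment, 37 °C | signal = luciferase luminescence | read-out = % inhibition of basal luciferase versus +RORA/-RORA DMSO controls | benchmarks = mock-transfected cells as 100%, +RORA DMSO cells as 0% | replicates = tested once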
Starred values were filed as active, the others as inactive. The entries come from a sample that favours hits as a whole.

SMILES | RORA inh
CCCCCn1c(CNC(=O)COC)nc2ccccc21 | -4
CCCN1Cc2cccc(C(=O)Nc3cc(OC)cc(OC)c3)c2C1=O | 14
Cc1ccc(-c2noc(CCCC(=O)Nc3cccnc3)n2)cc1 | 53*
COc1cccc(C(=O)Nc2ccccc2N2CCCC2)c1 | 10
Clc1ccccc1OCCn1cnc2ccccc21 | -51
COCCn1c(N)c(S(=O)(=O)c2cccs2)c2nc3ccccc3nc21 | 35
O=S(=O)(C/C(=C/CO)S(=O)(=O)c1ccccc1)c1ccccc1 | 89*
CC(=O)NS(=O)(=O)c1ccc(NC(=O)CCC2CCCC2)cc1 | 15
COc1cccc(C2CC(c3ccc(C)cc3)n3nc(N)nc3N2)c1 (stereo unspecified) | 2
CCOc1ccc2cc(S(=O)(=O)n3ccnc3C)ccc2c1 | -5
CCCCS(=O)(=O)/C=C\C=C/S(=O)(=O)CCCC | 91*
CCN(CC)C(=O)N1CCC(NC(=O)c2ccccc2)CC1 | -3
CCOc1ccc(-c2cc(CCCC(=O)NCCc3ccc(OC)c(OC)c3OC)no2)cc1 | 57*
COc1ccc(-c2noc(-c3ccccc3Cl)n2)cc1OC | -82
COc1ccc(NC(=O)c2cc3ccccc3o2)cc1 | -53
Cc1cccc(OCCCC(=O)Nc2ccc(S(=O)(=O)Nc3onc(C)c3C)cc2)c1 | -10
CCOC(=O)N1CCC(N(C(=O)Nc2ccc(CC)cc2)C(C)CC)CC1 (stereo unspecified) | 15
Cc1ccc(S(=O)(=O)N(CC(=O)N2CCCC2)C2CCCCC2)cc1 | -2
Cc1ccc(-c2nc(-c3ccccn3)no2)cc1Cl | 81*
O=C(NCc1cccs1)c1cc2c(s1)-c1ccccc1OC2 | -53
CC(C)(C)c1ccc(-c2nnc(SCC(=O)O)n2N)cc1 | -8
COc1ccc(C(=O)NCc2nnc(SCC(=O)NCc3ccc(F)cc3)o2)cc1 | 5
c1ccc(-n2nc3c(ccc4cnnc43)[nH]2)cc1 | -55
CCN(CCO)C1CC(=O)N(c2ccccc2C)C1=O (stereo unspecified) | 13
c1ccc(-c2nc(N3CCCCCC3)c3ccccc3n2)nc1 | 79*
SMILES | RORA inh
c1ccc2c(c1)CCN(c1ncnc3c1[nH]c1ccccc13)C2 | 89*
COc1ccc(C2C(C(=O)O)CC(=O)N2C2CCCCC2)cc1 (stereo unspecified) | 13
CC(C)C(OC(=O)c1cccs1)C(=O)NCc1ccco1 (stereo unspecified) | 12
c1ccc(-c2noc(CN3CCN(c4ccccc4)CC3)n2)cc1 | 9
O=C(Nc1cccc(F)c1)C1CCN(C(=O)Cc2ccccc2)CC1 | 16
O=C(O)c1cccc(N2CCCC2)c1 | 3
CCCC(=O)Nc1nc2ccc(OC)cc2s1 | -56
CC(NC(=O)Nc1nnc(C(F)(F)F)s1)(C(F)(F)F)C(F)(F)F | 94*
O=C(CSc1nnnn1-c1ccccc1)Nc1nsc(-c2ccc(Cl)cc2)n1 | 71*
CCCNc1nc2c(c(=O)n(C)c(=O)n2C)n1CCc1ccccc1 | 17
CC1(C)OC(C(=O)NC2CCCCC2)C(C(=O)NC2CCCCC2)O1 (stereo unspecified) | 1
COC(=O)c1c(NS(=O)(=O)c2cccs2)sc2c1CCCC2 | 1
Oc1c(CN2CCCCC2)cc(COCc2ccccc2)c2cccnc12 | 53*
CCN(Cc1ccccc1)S(=O)(=O)c1ccc(C(=O)Nc2nnc(-c3ccccc3OC)o2)cc1 | 49
CC(C)C(c1nnnn1C1CCCC1)N1CCc2ccccc21 (stereo unspecified) | -4
CC1CCCN(c2ncnc3c2cnn3-c2ccc(Cl)cc2)C1 (stereo unspecified) | 84*
O=C(CCn1c(=O)sc2ccccc21)Nc1nccs1 | -53
CCC(=O)Nc1ccc(C(=O)Nc2ccc3c(c2)OCO3)cc1 | -31
Cc1cccc(NC(=O)c2cnc3sccn3c2=O)c1C | -74
Cc1cccc(NC(=O)CSc2nnc(-c3cc(C)n(-c4ccccc4)c3C)o2)c1C | 63*
COc1nc(-c2ccccc2)cc(-c2ccc(OC)c(OC)c2)n1 | -13
Cc1cc(N)n2ncc(-c3ccccc3)c2n1 | -88
O=C(Nc1nc(-c2ccccc2)cs1)c1cccs1 | -57
Clc1cc(Cl)c(OCc2nc(-c3ccccn3)no2)cc1Cl | -52
Cc1cccc(-c2noc(Cc3ccccc3)n2)c1 | -24
SMILES | RORA inh
COCCOC(=O)C1=C(C)Nc2ncnn2C1c1ccc(F)cc1 (stereo unspecified) | -4
N#CC(C#N)=c1ccc2c(c1)NC1(CCCCC1)N=2 | 58*
c1ccc(Nc2nc3ccccc3[nH]2)nc1 | -79
CCCCn1c(SCC(=O)NCc2ccco2)nnc1-c1ccoc1C | 6
Cc1cc(C)n(-c2ccc3cccc(NS(C)(=O)=O)c3n2)n1 | 67*
O=C(CSC1=NCCS1)Nc1ccnc2ccccc12 | 73*
C=CCn1c(C)cc(C(=O)COc2nncc3ccccc23)c1C | -80
O=C(CCN1CCCCCC1)Nc1ccc(F)c(F)c1 | 20
COc1ccc(CC(=O)Nc2cccc(-c3nnc(-c4cccc(C)c4)o3)c2)cc1OC | 87*
CCOc1ccc(NC(=O)CN2CCN(CC(=O)Nc3ccc(F)cc3)CC2)cc1 | 15
CCN(CCCNC(=O)CNC(=O)Cn1cnc2ccccc2c1=O)c1cccc(C)c1 | 11
Cc1ccc(-c2nc(CS(=O)(=O)CC(=O)N3CC(C)CC(C)C3)c(C)o2)cc1 (stereo unspecified) | 1
COc1ccccc1N1CCN(c2ncnc3c2oc2ccccc23)CC1 | -56
CCCCOC(=O)c1ccc(NC(=O)C(CCS(C)(=O)=O)NC(C)=O)cc1 (stereo unspecified) | 15
CCOc1ccc(-c2cc(C(=O)NCCCN3CCN(CC)CC3)c3ccccc3n2)cc1 | -32
CC(=O)c1sc(NC(=O)C2(F)C(F)(F)C(F)(F)C(F)(F)C(F)(F)C2(F)F)nc1C | 90*
CC(C)CC1NC2(C(=O)N(C)c3ccccc32)C2C(=O)N(C(C)C)C(=O)C12 (stereo unspecified) | -10
Clc1ccc(OCc2nnc(SCc3nc4ccccc4[nH]3)n2Cc2ccco2)cc1 | -11
c1ccc2oc(SCc3nc4ccccc4s3)nc2c1 | -5
Cc1nc2scc(-c3cccs3)c2c(=O)o1 | -1
CCOc1cc(N2CCOCC2)c(OCC)cc1NC(=O)c1nc2nccc(C)n2n1 | -14
O=S(=O)(NCc1ccc(Cl)cc1)c1cnc[nH]1 | 6
CC1(C)COCN1S(=O)(=O)c1ccc(C(=O)Nc2nnc(-c3ccc(Cl)s3)o2)cc1 | 53*
CC(=O)N1CCc2cc(S(=O)(=O)NC3CCCc4ccccc43)ccc21 (stereo unspecified) | 24
O=C(Nc1nc(-c2ccccn2)cs1)c1ccc(Cl)s1 | 65*
CC(C)(C)c1ccc(OCc2nc(-c3ccccn3)no2)c(Br)c1 | -67
CC1(C)NC(=O)N(CC(O)COc2cccc(F)c2)C1=O (stereo unspecified) | -21
COc1ccc2nc(NC(=O)c3cccc(OCc4c(C)noc4C)c3)sc2c1 | -86
Oc1cc(NCc2cccnc2)ccc1-c1nc2ccccc2o1 | -61
